We go through one molecule from ChEMBL document CHEMBL1275417, “Biological activities of novel gyrase inhibitors of the aminocoumarin class” (Antimicrob Agents Chemother, 2008).

Test [1] has as its system Streptococcus pneumoniae. The test can be described thus: Antibacterial activity against Streptococcus pneumoniae ATCC 49619 by broth microdilution method. The class given is functional.
Test [2] concerns Staphylococcus aureus. The test can be described thus: Antibacterial activity against Staphylococcus aureus 80CR5 by broth microdilution method. The format is functional.
The subject of test [3] is Escherichia coli. Kind of test: Antibacterial activity against Escherichia coli DC2 by broth microdilution method. The format is functional.
A further test has as its system Enterococcus faecium. Kind of test: Antibacterial activity against Enterococcus faecium ATCC 19434 by broth microdilution method. The class given is functional.
For test [4], the target named is DNA gyrase subunit A (Escherichia coli K-12) (UniProt P0AES4). Kind of test: Inhibition of Escherichia coli K-12 DNA gyrase A expressed in Escherichia coli DC2 assessed as compound concentration required for => 4-fold induction of luxCDABE operon by reported gene assay. The method, boiled down:
(§1)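 E. coli DC2 carrying a gyrA or sulA promoter–luxCDABE (Photorhabdus) fusion plasmid. Grown overnight at 37°C in LB with 2 μg/ml tetracycline, then diluted 1:100 in LB without tetracycline and precultured 1.5 h at 37°C. Compounds were added from DMSO stocks to 1% final DMSO and incubated 5 h at 37°C. Bioluminescence was divided by A595, and induction factor is the treated/untreated ratio. The value is the lowest test concentration giving ≥4-fold induction.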

Test [5] relates to Staphylococcus aureus. Kind of test: Antibacterial activity against Staphylococcus aureus ATCC 43300 by broth microdilution method. The format is functional.
The subject of test [6] is Escherichia coli. Kind of test: Antibacterial activity against Escherichia coli UB1005 by broth microdilution method. The class given is functional.
For test [7], the system named is Staphylococcus aureus. Kind of test: Antibacterial activity against Staphylococcus aureus ATCC 29213 by broth microdilution method. The format is functional.
For test [8], the system named is Streptococcus pneumoniae. Kind of test: Antibacterial activity against Streptococcus pneumoniae SL336-T by broth microdilution method. The class given is functional.
Test [9] addresses T1, Cell division inhibitor SulA (Escherichia coli K-12) (UniProt P0AFZ5).
T1 sequence (whole entry): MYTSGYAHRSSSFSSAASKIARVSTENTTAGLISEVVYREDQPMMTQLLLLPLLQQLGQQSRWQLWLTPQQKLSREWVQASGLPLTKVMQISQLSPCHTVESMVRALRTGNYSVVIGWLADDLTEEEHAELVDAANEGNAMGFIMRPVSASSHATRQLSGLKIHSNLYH
The test can be described thus: Inhibition of Escherichia coli K-12 DNA sulA expressed in Escherichia coli DC2 assessed as compound concentration required for => 4-fold induction of luxCDABE operon by reported gene assay. The method, boiled down:
as §1

The subject of another test is Klebsiella pneumoniae. The test can be described thus: Antibacterial activity against Klebsiella pneumoniae ATCC 27736 by broth microdilution method. The format is functional.
Test [10] relates to Pseudomonas aeruginosa. Kind of test: Antibacterial activity against Pseudomonas aeruginosa K799/61 by broth microdilution method. The format is functional.
A further test has as its target DNA gyrase subunit B (Escherichia coli, UniProt P0AES6). Kind of test: Inhibition of Escherichia coli JM109 DNA gyrase subunit B assessed as ATP hydrolysis by ATPase assay.
Test [11] deals with Pseudomonas aeruginosa. Kind of test: Antibacterial activity against Pseudomonas aeruginosa ATCC 27853 by broth microdilution method. The format is functional.
The test system of test [12] is Streptococcus pneumoniae. The test can be described thus: Antibacterial activity against Streptococcus pneumoniae TUPELO by broth microdilution method. The class given is functional.
The test system of test [13] is Escherichia coli. Kind of test: Antibacterial activity against Escherichia coli ATCC 25922 by broth microdilution method. The class given is functional.
Test [14] concerns the target DNA gyrase (Escherichia coli). The test can be described thus: Inhibition of Escherichia coli JM109 DNA gyrase assessed as DNA triple helix formation by supercoiling assay.
In the next test the test system is Enterococcus faecalis. Kind of test: Antibacterial activity against Enterococcus faecalis ATCC 29212 by broth microdilution method. The format is functional.
In test [15] the test system is Pseudomonas aeruginosa. The test can be described thus: Antibacterial activity against Pseudomonas aeruginosa K799/WT by broth microdilution method. The format is functional.

Each structure is given as a SMILES string. In brackets after ≈: the same amount, converted by molar mass.

DNA gyrase subunit A (Escherichia coli K-12), sequence (P0AES4 whole entry, the tested form may be a part): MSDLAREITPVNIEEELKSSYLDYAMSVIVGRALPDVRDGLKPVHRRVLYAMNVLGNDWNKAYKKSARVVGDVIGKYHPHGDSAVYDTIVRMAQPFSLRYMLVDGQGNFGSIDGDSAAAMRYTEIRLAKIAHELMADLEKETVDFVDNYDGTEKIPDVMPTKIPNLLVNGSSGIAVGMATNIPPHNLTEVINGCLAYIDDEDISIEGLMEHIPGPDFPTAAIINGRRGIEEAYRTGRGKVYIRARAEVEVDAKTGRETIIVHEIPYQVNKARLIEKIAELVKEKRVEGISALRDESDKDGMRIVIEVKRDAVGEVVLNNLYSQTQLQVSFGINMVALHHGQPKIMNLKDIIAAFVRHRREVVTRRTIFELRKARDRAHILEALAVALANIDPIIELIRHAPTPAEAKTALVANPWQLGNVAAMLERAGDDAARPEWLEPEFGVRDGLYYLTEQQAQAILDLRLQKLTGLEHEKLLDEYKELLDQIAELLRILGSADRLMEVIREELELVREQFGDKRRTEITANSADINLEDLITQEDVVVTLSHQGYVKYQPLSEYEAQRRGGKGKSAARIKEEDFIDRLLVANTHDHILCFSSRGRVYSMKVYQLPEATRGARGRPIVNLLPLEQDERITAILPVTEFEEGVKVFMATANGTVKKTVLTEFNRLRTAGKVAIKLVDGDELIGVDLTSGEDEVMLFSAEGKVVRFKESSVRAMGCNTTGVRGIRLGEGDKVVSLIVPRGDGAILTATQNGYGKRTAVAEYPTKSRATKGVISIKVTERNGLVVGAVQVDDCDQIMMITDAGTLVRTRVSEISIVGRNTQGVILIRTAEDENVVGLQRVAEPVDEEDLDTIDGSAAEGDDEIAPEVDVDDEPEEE

Consider `C=CCc1cc(C(=O)Nc2c(O)c3ccc(O[C@@H]4OC(C)(C)[C@H](OC)[C@@H](OC(=O)c5ccc(C)[nH]5)[C@H]4O)c(C)c3oc2=O)ccc1O`, for which the MIC is 1 µg/mL (≈ 1.54 µM) in the test on Streptococcus pneumoniae [1]; 16 µg/mL (≈ 24.7 µM) in the test with Staphylococcus aureus [2]; 8 µg/mL (≈ 12.3 µM) in the test on Escherichia coli [3]; above 32 µg/mL against Enterococcus faecium; at most 0.06 µg/mL against Staphylococcus aureus [5]; above 32 µg/mL with Escherichia coli [6]. In addition, the MIC in the test on Staphylococcus aureus [7] was at most 0.06 µg/mL; in the test on Streptococcus pneumoniae [8] it was 2 µg/mL (≈ 3.08 µM); in the test on Klebsiella pneumoniae, above 32 µg/mL; against Pseudomonas aeruginosa [10], 0.5 µg/mL (≈ 0.771 µM); against Pseudomonas aeruginosa [11] it was above 32 µg/mL; in the test on Streptococcus pneumoniae [12] it was 2 µg/mL (≈ 3.08 µM). Besides, the MIC in the test on Escherichia coli [13] was above 32 µg/mL; in the test with Enterococcus faecalis it was 8 µg/mL (≈ 12.3 µM); against Pseudomonas aeruginosa [15] it was above 32 µg/mL. Besides, the figures for the Activity in test [4] and in [9] were 1.6 µM and 3.1 µM, respectively. Moreover, the results for the IC50 (on DNA gyrase subunit B; in test [14]) were 116 nM and 34 nM, respectively.
